Data reported in article PMC5123777 (Biochemistry, 2015).

B1: OXA-48 class D β-lactamase (enzyme)
chain: KEWQENKSWNAHFTEHKSQGVVVLWNENKQQGFTNNLKRANQAFLPASTFKIPNSLIALDLGVVKDEHQVFKWDGQTRDIATWNRDHNLITAMKYSVVPVYQEFARQIGEARMSKMLHAFDYGNEDISGNVDSFWLDGGIRISATEQISFLRKLYHNKLHVSERSQRIVKQAMLTEANGDYIIRAKTGYSTRIEPKIGWWVGWVELDDNVWFFAMNMDMPTSDGLGLRQAITKEVLKQEKIIP

Columns and labels:
[1] = target: OXA-163 (Klebsiella pneumoniae, UniProt Q6XEC0, DEL214-217/S212D); experiment: Steady-state enzyme kinetics of substrate hydrolysis by OXA-163; assay type: biochemical, Klebsiella pneumoniae and Enterobacter cloacae; conditions: for Km / kcat: 30°C, 50 mM sodium phosphate pH 7.2, 15 mM sodium bicarbonate
Summary of the method: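 OXA-163 was purified from induced culture supernatant (0.4 mM IPTG, 23°C, 20 h) by zinc-chelate chromatography and size exclusion, and quantified at A280. Hydrolysis was followed by UV at 260 nm (ceftazidime, cefotaxime), 262 nm (cephalothin), 298 nm (meropenem), or 299 nm (imipenem, doripenem, […]). Data were fitted to Michaelis–Menten; where Vmax was unreachable, kcat/Km came from a first-order fit.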

[2] = target: OXA-48 (Klebsiella pneumoniae, UniProt Q6XEC0); experiment: Steady-state enzyme kinetics of substrate hydrolysis by OXA-48; assay type: biochemical; conditions: for OXA-48 kcat/Km value smaller compared to imipenem: relative to imipenem kcat/Km
[3] = tested on: class D β-lactamases (DBLs); conditions: in vitro; cited from earlier work
[4] = target: OXA-163 class D β-lactamase (Klebsiella pneumoniae and Enterobacter cloacae); experiment: SEC
[5] = target: OXA-163 class D β-lactamase (Klebsiella pneumoniae and Enterobacter cloacae); experiment: crystal structure
[6] = target: OXA-163 class D β-lactamase (Klebsiella pneumoniae and Enterobacter cloacae); experiment: crystal structure; remark: listed apart in the source
[7] = target: the molecule itself; experiment: SEC

Molecule	Km ([1]; OXA-163)	kcat ([1]; OXA-163)	other results
CO/N=C(\C(=O)N[C@@H]1C(=O)N2C(C(=O)O)=C(COC(C)=O)CS[C@H]12)c1csc(N)n1 [Cefotaxime, cefotaxime]	36 ± 11 µM	14 ± 1 s⁻¹	–
CC(C)(O/N=C(\C(=O)N[C@@H]1C(=O)N2C(C(=O)[O-])=C(C[n+]3ccccc3)CS[C@H]12)c1csc(N)n1)C(=O)O [Ceftazidime, ceftazidime]	> 1000 µM	–	hydrolysis by OXA-48 (steady-state kinetics analysis) [2]: does not hydrolyze; hydrolysis by OXA-163 ([1]; OXA-163): does hydrolyze
CC(=O)OCC1=C(C(=O)O)N2C(=O)[C@@H](NC(=O)Cc3cccs3)[C@H]2SC1 [Cephalothin, cephalothin]	3.4 ± 0.4 µM	1.7 ± 0.1 s⁻¹	–
C[C@@H](O)[C@H]1C(=O)N2C(C(=O)O)=C(S[C@@H]3CN[C@H](CNS(N)(=O)=O)C3)[C@H](C)[C@H]12 [Doripenem, doripenem]	5 ± 0.4 µM	0.018 ± 0.001 s⁻¹	OXA-48 kcat/Km value smaller compared to imipenem [2]: 56 fold
C[C@@H](O)[C@H]1C(=O)N2C(C(=O)O)=C(SCCN=CN)C[C@H]12 [Imipenem, imipenem]	3.6 ± 1 µM	0.004 ± 0.001 s⁻¹	drop in the catalytic efficiency of OXA-163 in comparison to OXA-48 ([1]; kcat/Km OXA-48 versus OXA-163): 820 fold
C[C@@H](O)[C@H]1C(=O)N2C(C(=O)O)=C(S[C@@H]3CN[C@H](C(=O)N(C)C)C3)[C@H](C)[C@H]12 [Meropenem, meropenem]	5.3 ± 0.5 µM	0.021 ± 0.001 s⁻¹	OXA-48 kcat/Km value smaller compared to imipenem [2]: 53 fold
[Cl-].[Na+] [NaCl, sodium chloride]	–	–	sodium chloride concentration at which most DBLs are fully inhibited [3]: 100 mM
O=C(Cc1cccs1)N[C@@H]1C(=O)N2C(C(=O)O)=C(/C=C/c3ccc([N+](=O)[O-])cc3[N+](=O)[O-])CS[C@H]12 [Nitrocefin, nitrocefin]	19 ± 8 µM	34 ± 2 s⁻¹	–
OXA-163 class D β-lactamase (enzyme)	–	–	stoichiometry N [4]: 2; stoichiometry N [5]: 2; stoichiometry N [6]: 2
B1	–	–	stoichiometry N [7]: 2
